Source: ChEMBL document CHEMBL2413052, “Synthesis and initial in vitro biological evaluation of two new zinc-chelating compounds: comparison with TPEN and PAC-1” (Bioorg Med Chem, 2013)
pEC50, pKd: −log10 of the molar value. Blank lines part the entries; values can stand above or below the molecule they belong to. Calls of active or inactive are those of the source. No cut-off for these calls is given here.

How the values were obtained:
PC-12 [1] = experiment: Induction of apoptosis in rat PC12 cells at 200 uM after 24 hrs by trypan blue exclusion assay in presence of caspase-3 inhibitor C3-I; assay type: functional, cell-based
Procedure, shortened: (§1)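 PC12 cells exposed 24 h to chelator (25, 100 or 200 µM), alone or together with ZnSO4, caspase-3 inhibitor, or DHR as ROS scavenger. Each additive was also tested alone. Stained with trypan blue. Dead cells expressed as % of total cells. Mean of 4 experiments ± S.D. One-way ANOVA with Holm-Sidak, compared against DMSO.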

PC-12 [2] = experiment: Induction of apoptosis in rat PC12 cells at 200 uM after 24 hrs by trypan blue exclusion assay; assay type: functional, cell-based
Procedure, shortened: (§2)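 PC12 cells (rat pheochromocytoma) grown in DMEM with 5% horse serum, 10% FBS, penicillin/streptomycin and sodium pyruvate at 37 °C, 5% CO2. Treated 24 h at 10, 25, 50, 75, 100 and 200 µM in DMSO (0.1% final). Trypan blue in 0.9% NaCl added 1:4 for 30 min at 37 °C. Blue cells counted as dead, as % of total cells. Mean of 4 experiments ± S.D.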

[3] = Metal chelating activity of the compound assessed as zinc affinity by UV spectroscopy; assay type: functional
Procedure, shortened: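 Compound diluted from a 10 mM DMSO stock to 50 µM final in 50 mM Hepes, 100 mM NaNO3, pH 7.4. ZnSO4 added at 0–1 equiv and equilibrated 60 min. Absorbance spectra recorded from 260 to 500 nm; change followed at 360 and 400 nm.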

PC-12 [4] = experiment: Induction of apoptosis in rat PC12 cells at 200 uM after 24 hrs by trypan blue exclusion assay in presence of ZnSO4; assay type: functional, cell-based; procedure, shortened: as §1
PC-12 [5] = experiment: Induction of apoptosis in rat PC12 cells after 24 hrs by trypan blue exclusion assay; assay type: functional, cell-based; details: for pEC50: PC-12, 24 h; procedure, shortened: as §2
PC-12 [6] = experiment: Induction of apoptosis in rat PC12 cells assessed as procaspase-3 activation at 200 uM after 24 hrs by fluorometric assay; assay type: functional, cell-based
Procedure, shortened: (§3)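 PC12 cells in 96-well plates were treated 4 h. Lysed in modified RIPA buffer (50 mM Tris-HCl pH 7.4, 1% Igepal, 0.25% deoxycholate, 150 mM NaCl, 1 mM EGTA) containing 20 µM (DEVD)2-rhodamine 110. Lysate incubated 24 h at 37 °C, fluorescence read at ex 485/em 535 nm. Wells with 1 µM Ac-DEVD-cmk served as negative control. DMSO control; staurosporine 0.5 and 1 µM as positive controls. Mean of 5 experiments ± S.D.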

PC-12 [7] = experiment: Induction of apoptosis in rat PC12 cells at 200 uM after 24 hrs by trypan blue exclusion assay in presence of DHR; assay type: functional, cell-based; procedure, shortened: as §1
[8] = Distribution co-efficient, log D of the compound at pH 7.4; assay type: physicochemical; details: buffer
PC-12 [9] = experiment: Induction of apoptosis in rat PC12 cells assessed as ROS induction at 200 uM measured after 1 to 4 hrs by DHR oxidation-based fluorometric assay; assay type: functional, cell-based
Procedure, shortened: (§4)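 PC12 cells in 96-well plates were loaded with DHR (0.1 µM) for 30 min at 37 °C, washed, then treated 1 h or 4 h. Medium was replaced with PBS and fluorescence read for 30 min (ex 485/em 535 nm). The slope gave ROS production, relative to the untreated-control slope at 4 h. Untreated and DMSO controls. Mean of 3 experiments ± S.D.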

PC-12 [10] = experiment: Induction of apoptosis in rat PC12 cells assessed as ROS induction by DHE oxidation-based fluorometric assay; assay type: functional, cell-based
PC-12 [11] = experiment: Induction of apoptosis in rat PC12 cells assessed as procaspase-3 activation at 25 uM after 24 hrs by fluorometric assay; assay type: functional, cell-based; details: in the assay text read “after 4 hrs” for “after 24 hrs”; procedure, shortened: as §3
PC-12 [12] = experiment: Induction of apoptosis in rat PC12 cells at 25 uM after 24 hrs by trypan blue exclusion assay in presence of ZnSO4; assay type: functional, cell-based; procedure, shortened: as §1
PC-12 [13] = experiment: Induction of apoptosis in rat PC12 cells assessed as ROS induction at 25 uM measured after 1 to 4 hrs by DHR oxidation-based fluorometric assay; assay type: functional, cell-based; procedure, shortened: as §4
PC-12 [14] = experiment: Induction of apoptosis in rat PC12 cells at 25 uM after 24 hrs by trypan blue exclusion assay in presence of caspase-3 inhibitor C3-I; assay type: functional, cell-based; procedure, shortened: as §1
PC-12 [15] = experiment: Induction of apoptosis in rat PC12 cells assessed as procaspase-3 activation at 100 uM after 24 hrs by fluorometric assay; assay type: functional, cell-based; procedure, shortened: as §3
PC-12 [16] = experiment: Induction of apoptosis in rat PC12 cells at 100 uM after 24 hrs by trypan blue exclusion assay in presence of ZnSO4; assay type: functional, cell-based; procedure, shortened: as §1
[17] = Lipophilicity, log P of the compound; assay type: physicochemical; details: octanol/water
PC-12 [18] = experiment: Induction of apoptosis in rat PC12 cells assessed as ROS induction at 100 uM measured after 1 to 4 hrs by DHR oxidation-based fluorometric assay; assay type: functional, cell-based; procedure, shortened: as §4
PC-12 [19] = experiment: Induction of apoptosis in rat PC12 cells at 100 uM after 24 hrs by trypan blue exclusion assay in presence of caspase-3 inhibitor C3-I; assay type: functional, cell-based; procedure, shortened: as §1
PC-12 [20] = experiment: Induction of apoptosis in rat PC12 cells at 100 uM after 24 hrs by trypan blue exclusion assay in presence of DHR; assay type: functional, cell-based; procedure, shortened: as §1
PC-12 [21] = experiment: Induction of apoptosis in rat PC12 cells assessed as procaspase-3 activation at 0.5 uM after 24 hrs by fluorometric assay; assay type: functional
Procedure, shortened: (§5)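 Rat PC12 cells were seeded in 96-well plates at 28 × 10^4 for 24 h, then treated for 4 h, with DMSO-treated cells as control. Cells were lysed in modified RIPA buffer (50 mM Tris-HCl pH 7.4, 1% Igepal, 0.25% deoxycholate, 150 mM NaCl, 1 mM EGTA) containing 20 µM (DEVD)2-Rhodamine 110. Lysate was incubated 24 h at 37 °C and read at ex 485/em 535 nm as RFU/million cells.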

PC-12 [22] = experiment: Induction of apoptosis in rat PC12 cells assessed as procaspase-3 activation at 1 uM after 24 hrs by fluorometric assay; assay type: functional; procedure, shortened: as §5

logD [8]: 1.27
Compound: Cc1ncc(CO)c(/C=N/NC(=O)CN2CCN(Cc3ccccc3)CC2)c1O
Activity (PC-12 [1]): inactive
EC50 (PC-12 [2]): ND(Insoluble)
pKd [3]: 12.70
Activity (PC-12 [4]): inactive
Activity (PC-12 [5]): Dose-dependent effect
Activity (PC-12 [6]): Active
Activity (PC-12 [7]): inactive
Activity (PC-12 [9]): Active
Activity (PC-12 [10]): inactive

Compound: c1ccc(CN(CCN(Cc2ccccn2)Cc2ccccn2)Cc2ccccn2)nc1
pKd [3]: 15.59
Activity (PC-12 [11]): Active
Activity (PC-12 [5]): Dose-dependent effect
pEC50 (PC-12 [5]): 4.42
Activity (PC-12 [12]): inactive
Activity (PC-12 [13]): Active
Activity (PC-12 [10]): inactive
Activity (PC-12 [14]): inactive

logP [17]: 3.43
Compound: C=CCc1cccc(/C=N/NC(=O)CN2CCN(Cc3ccccc3)CC2)c1O [PAC-1]
pKd [3]: 7.38
Activity (PC-12 [5]): Dose-dependent effect
pEC50 (PC-12 [5]): 3.91
Activity (PC-12 [15]): Active
Activity (PC-12 [16]): inactive
Activity (PC-12 [18]): Active
Activity (PC-12 [19]): inactive
Activity (PC-12 [20]): inactive
Activity (PC-12 [10]): inactive

logD [8]: 1.4
Compound: O=C(CN1CCN(Cc2ccccc2)CC1)NNC(=O)CN(Cc1ccccn1)Cc1ccccn1
Activity (PC-12 [1]): inactive
EC50 (PC-12 [2]): ND(Insoluble)
pKd [3]: 9.00
Activity (PC-12 [4]): Active
Activity (PC-12 [5]): Dose-dependent effect
Activity (PC-12 [6]): Active
Activity (PC-12 [7]): inactive
Activity (PC-12 [9]): inactive
Activity (PC-12 [10]): inactive

Compound: CN[C@@H]1C[C@H]2O[C@@](C)([C@@H]1OC)n1c3ccccc3c3c4c(c5c6ccccc6n2c5c31)C(=O)NC4 [STAUROSPORINE]
RFU (PC-12 [21]): 6000
RFU (PC-12 [22]): 30000
